Bioassay records (PubChem BioAssay)
Jurkat NFkB inh: inhibitors of induced NF-kB luciferase reporter, primary screen, TCR NF-kB activation inhibitor project, cell-based, luminescence, uHTS; Jurkat, PMA/ionomycin-induced NF-kB luciferase reporter; inhibition, % at 4 µM; AID 435003, 2010; 0.53% of 330,000 active; in the data active means inhibition above about 50%
GPR7 antagonist: GPR7 receptor antagonists, primary screen, cell-based, fluorescence, single concentration; 1.1% of 290,000 active; Neuropeptides B/W receptor type 1 (Homo sapiens), P48145; GPR7-expressing cells, fluorescence antagonist assay; inhibition, % at 4.4 µM; in the data active means inhibition above about 16%, passing the limit was not always enough;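 further: cells stimulated with the agonist NPW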
Target sequence (P48145 whole entry, looked up): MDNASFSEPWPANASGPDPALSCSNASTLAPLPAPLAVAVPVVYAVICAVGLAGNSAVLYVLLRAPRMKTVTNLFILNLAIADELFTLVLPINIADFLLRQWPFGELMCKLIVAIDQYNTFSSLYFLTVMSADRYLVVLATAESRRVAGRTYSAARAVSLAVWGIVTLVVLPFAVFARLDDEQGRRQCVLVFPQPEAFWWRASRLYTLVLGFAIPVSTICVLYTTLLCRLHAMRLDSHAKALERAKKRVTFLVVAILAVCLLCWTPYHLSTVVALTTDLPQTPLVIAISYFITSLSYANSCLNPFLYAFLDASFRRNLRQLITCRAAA
HSF1 inh: HSF1 inhibitors in luciferase reporter cells, primary screen, cell-based, NIH3T3, luminescence | NIH3T3-HGL HSE-luciferase, MG132-induced, luminescence 8 h; active compounds read low | activity change, negative = inhibition, % at 7.5 µM (by protocol) | 0.77% of 300,000 active | AID 2098, 2009;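 active means more than half of replicate wells show activity change below -50%, luminescence cut by over half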;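 further: luciferase reports HSF-1 transcriptional activity via heat shock element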
HSF1 activator: HSF-1 activators, primary screen, NIH3T3-HGL cells, MG132 stress, luminescence, single point; 1.7% of 300,000 active; NIH3T3-HGL HSF-1 luciferase reporter, 8 h; 100% = twice DMSO control signal; activation, % at 9 µM;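 active means mean replicate activation of at least 50% with a set share of replicates each reaching 50%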
697 NFkB inh: inhibitors of PMA/ionomycin-induced NF-kB reporter, 697 cells, primary screen, B-cell NF-kB inhibitor project, cell-based, luminescence, uHTS; 697 B-cell NF-kB luciferase reporter, 16 h; inhibition, % at 4 µM; 0.33% of 330,000 active; AID 435022, 2010; in the data active means inhibition above about 35%
T cruzi inh: inhibitors of intracellular T. cruzi growth, primary screen, luminescence, NIH3T3 host cells; T. cruzi beta-gal in NIH3T3, 90 h; inhibition, % (no concentration beside the values); 1.4% of 300,000 active; AID 1885, 2009;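 active means mean inhibition across valid replicates above about 55%, limit read from the data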;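 further: signal also drops with host cell toxicity which is not excluded here; higher percent means less beta-gal luminescence so fewer parasites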
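Read-out: Parasite load inhibition, % | Test system: Mouse NIH/3T3 fibroblasts infected with β-gal-expressing T. cruzi Tulahuen C4 | Amount: 5,000 cells/well | Medium: DMEM, 2% fetal bovine serum | Signal: GalScreen β-gal luminescence, detergent lysis, 60 min | Timing: 3 h attach, ≥90 h co-culture | Also added: Tulahuen C4 trypomastigotes, 5000/well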
Hits are given with their value; – = inactive; · = not tested or not shown. Sampled rows, rich in hits. Any-hit rate of the full collection: about 4.8%.

SMILES	Jurkat NFkB inh	GPR7 antagonist	HSF1 inh	HSF1 activator	697 NFkB inh	T cruzi inh
CCn1c(-c2cc(-c3ccccc3)sc2N)n[nH]c1=S	–	–	–	64.3	–	–
O=[N+]([O-])c1ccccc1/C=N/N1CCN(c2ccncc2S(=O)(=O)N2CCCCC2)CC1	–	–	–	–	–	76
CCS(=O)(=O)N1Cc2ccccc2CC1C(=O)Nc1ccc(NC(C)=O)cc1 (stereo not given)	–	–	–	–	–	–
Cn1c(C(=O)N2CCC(C(=O)N3CCOCC3)CC2)cc2sccc21	–	19.8	–	–	–	–
Cc1ccc(C(=O)Nc2cc3c(cc2Cl)OCCCO3)cc1	–	–	–	–	–	–
Fc1ccc(COc2cccc(CNCc3ccncc3)c2)cc1	–	–	–	–	–	60
CCC(=O)Nc1ccc(-c2nnc(-c3ccccc3)o2)cc1	–	–	–	–	–	56.6
Cc1cc(C)c2nc(NNC(=O)c3ccc(S(=O)(=O)N4CC(C)CC(C)C4)cc3)sc2c1 (stereo not given)	–	–	–	–	–	61.8
CCOC(=O)/C(=N\Nc1ccccc1Cl)N1CCN(c2ccccc2OC)CC1	–	–	–	–	–	67
CCc1nnc(NC(=O)c2ccc(S(=O)(=O)N3CCCc4ccccc43)cc2)o1	–	–	–	–	–	59.8
CCOC(=O)C1=C(C)NC(=S)NC1c1ccsc1 (stereo not given)	–	–	-66.6	–	–	–
Cc1ccc2nc(-c3sc4nc(C)ccc4c3N)[nH]c2c1	–	–	–	–	–	–
COc1ccc(NS(=O)(=O)c2cc(NC(=O)c3cnc(C)cn3)ccc2N2CCCC2)cc1	–	–	–	–	–	–
CCOC(=O)c1ccc(OS(=O)(=O)c2ccccc2)c(OC)c1	–	–	–	63	–	–
CC1(C)CC(=O)C2=C(C1)NC(=O)CC2c1cc(F)ccc1F (stereo not given)	–	–	–	–	–	–
COc1ccc(NC(=O)C(c2ccc(Cl)cc2)C(C)C)cn1 (stereo not given)	–	–	–	–	–	–
CCN(CC(O)CON=C1c2ccccc2-c2ccccc21)S(=O)(=O)c1ccc(C)cc1 (stereo not given)	–	–	–	–	–	61.7
CCOC(=O)CC1NCCc2c1[nH]c1ccc(OC)cc21 (stereo not given)	–	–	–	57.8	–	–
COc1ccc(-c2cc(C(=O)N3CCCC3)c3ccccc3n2)cc1	–	–	–	–	–	–
Cc1ccc(C)c(S(=O)(=O)N2CCN(CC(=O)NC(=O)NCc3ccccc3)CC2)c1	–	–	–	–	–	56
Cc1ccc(C)c(N(CC(=O)N/N=C/c2ccc(-c3ccc([N+](=O)[O-])cc3)o2)S(=O)(=O)c2ccccc2)c1	–	–	–	–	–	72
Cc1ccc(S(=O)(=O)N2CCC(C(=O)NNC(=O)c3ccncc3)CC2)cc1	–	–	–	–	–	–
COC(=O)c1ccc(NC(=O)CN2C(=O)c3ccccc3S2(=O)=O)cc1	–	–	–	–	–	–
Cc1onc(-c2ccccc2Cl)c1C(=O)N1CCN(C=O)CC1	–	–	–	–	–	–
O=C(CNc1ccccc1)N/N=C/c1ccc([N+](=O)[O-])o1	–	–	–	–	–	64
SMILES	Jurkat NFkB inh	GPR7 antagonist	HSF1 inh	HSF1 activator	697 NFkB inh	T cruzi inh
Cc1ccc2nc(SCC(=O)NCc3ccc4c(c3)OCO4)nc(=O)n2c1	–	·	–	–	–	–
c1ccc(Cc2nnc3sc(-c4ccco4)nn23)cc1	–	–	–	–	–	–
CCCCNC(=O)c1onc(CSc2cccc3ccccc23)c1C(=O)O	–	–	–	–	–	–
COc1ccc(CNC(=O)c2sc(=S)n(-c3ccccc3)c2N)cc1	–	–	-67	–	–	–
CCCCc1ccc(NS(=O)(=O)c2cccc(C(=O)N3CCNC(=O)C3)c2)cc1	–	·	·	·	–	·
COc1cccc(C(=O)NC(C)C(c2cccs2)N2CCOCC2)c1 (stereo not given)	–	–	–	–	–	–
CC1c2nc3ccccc3n2C(CC(=O)NC2CC2)C(=O)N1Cc1ccccc1 (stereo not given)	–	–	–	–	–	–
C/C(=N/NS(=O)(=O)c1ccc(C)cc1C)c1c[nH]c2ccccc12	–	–	–	–	–	–
COC(=O)c1ccc(C(=O)OC)c(NC(=O)C(C)(C)C)c1	–	–	–	67	–	–
C/C(=N\NC(=O)NC1CCCCC1)C1CCCCC1	–	–	–	–	–	–
Cc1cc(C)n2nc(C(=O)N/N=C/c3cccc(Cl)c3)nc2n1	–	–	–	56	–	–
O=C(NC(=S)NCc1cccnc1)c1cccc2ccccc12	–	–	–	–	–	63
COC(=O)Cn1cc(C(=O)OC)c2ccccc21	–	21	–	–	–	–
CCOc1ccc(/C=C2\CCCc3c2nc2ccccc2c3C(=O)O)cc1OC	–	–	–	–	–	–
COc1ccc(/C=N/n2c(-c3cc(C)[nH]n3)n[nH]c2=S)cc1OC	–	–	-74	–	–	–
COc1ccc(CN2CCn3nc(C(=O)NC4CC4)cc3C2=O)cc1	–	–	–	–	–	–
C=CCn1c(SCC(=O)c2c(N)n(C)c(=O)n(C)c2=O)nnc1-c1ccccc1F	–	–	–	–	–	–
O=C(NC(=S)N1CCc2ccccc21)c1ccccc1Br	–	–	–	57	–	–
O=C(CCN1CCc2ccccc2CC1)c1ccc2c(c1)OCCO2	–	–	–	82.2	–	–
c1ccc(CCn2nnnc2C(c2cccnc2)N2CCN(c3ccccc3)CC2)cc1 (stereo not given)	–	–	–	–	–	74
O=C(N/N=C/C(Br)=C/c1ccccc1)c1ccc([N+](=O)[O-])cc1	–	–	–	59	–	–
NC1=NC(c2cccc(Cl)c2)N(CCc2ccc(F)cc2)C(N)=N1 (stereo not given)	–	–	–	–	–	–
O=C(N/N=C\c1cccc(F)c1)c1ccc(Cn2cc(Br)c([N+](=O)[O-])n2)o1	–	–	–	–	–	68.0
COCCCNC(=O)CCCN1C(=O)c2cccnc2Sc2ccccc21	–	–	–	–	–	–
Cc1ccc(C(=O)Nc2ccc(CC(=O)O)cc2)o1	–	–	–	–	–	–
